From ChEMBL document CHEMBL5107954, “Potency and metabolic stability: a molecular hybrid case in the design of novel PF74-like small molecules targeting HIV-1 capsid protein” (RSC Med Chem, 2021)

Legend:
[1] = Cytotoxicity against human TZM cells expressing GFP assessed as inhibition of cell growth incubated for 72 hrs by XTT assay; format: toxicity, cell-based
Summary of the method: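 TZM-GFP cells at 1 × 10^4 cells/well were exposed continuously to increasing compound concentrations for 72 h. Viable cells were read by XTT. CC50 came from a log(inhibitor) vs. normalized response, variable-slope curve fit. Run in duplicate, ≥2 independent experiments, mean ± SD.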

[2] = (§1) Antiviral activity against wild type HIV1 NL4-3 infected in human TZM cells expressing GFP assessed as inhibition of viral LTR-activated GFP expression preincubated with compound for 24 hrs followed by viral infection and measured after 48 hrs; format: functional, cell-based; conditions: Human immunodeficiency virus 1, NL4-3, TZM
Summary of the method: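 TZM-GFP cells at 1 × 10^4 cells/well were treated with increasing compound concentrations, then infected 24 h later with HIV-1 NL4-3 at MOI 0.1. After 48 h, GFP-positive cells were counted by imaging and compared with DMSO controls. EC50 came from a log(inhibitor) vs. normalized response, variable-slope fit. Run in duplicate, ≥2 independent experiments, mean ± SD.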

[3] = system: Human immunodeficiency virus 1; assay: Binding affinity to HIV-1 capsid protein 121 expressed in Escherichia coli BL21 (DE3) cells assessed as change in melting temperature at 20 uM measured every 10 sec by RT-PCR based thermal shift assay
Summary of the method: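 Crosslinked hexameric CA A14C/E45C/W184A/M185A (CA121), purified protein at 7.5 μM in 50 mM sodium phosphate pH 8.0 with 1× Sypro Orange; compound 20 μM or DMSO control, 1% DMSO final. Heated 25 to 95 °C at 0.2 °C per 10 s in a real-time PCR instrument; fluorescence Ex 475–500, Em 520–590 nm. ΔTm is the hexamer melting point with compound minus DMSO control.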

[4] = Metabolic stability in mouse liver microsomes assessed as half-life at 1 uM measured upto 15 mins in the presence of NADPH as co-factor by LC-MS/MS analysis; format: ADME, Microsome
[5] = Metabolic stability in human liver microsomes assessed as half-life at 1 uM measured upto 15 mins in the presence of NADPH as co-factor by LC-MS/MS analysis; format: ADME, Microsome
[6] = as §1, with “Potency index, ratio of test compound EC50 to PF74 EC50 for antiviral” for “Antiviral”; format: functional, Human immunodeficiency virus 1; conditions: time 72 hrs
[7] = Metabolic stability in human liver microsomes assessed as half-life measured upto 60 mins in the presence of NADPH as co-factor by LC-MS/MS analysis; format: ADME, Microsome

half-life [7]	SMILES	CC50 at 72 h [1]	EC50 [2]	ΔTm [3]	half-life at 1 µM [4]	half-life at 1 µM [5]	Ratio EC50 [6]
	CN(C(=O)[C@H](Cc1ccccc1)NC(=O)CN1CCN(C(=O)c2cccnc2)CC1=O)c1ccc(Cl)cc1	> 50 µM	12.5 µM	0.7 °C			
	CN(C(=O)[C@H](Cc1ccccc1)NC(=O)Cn1ccc(C(F)(F)F)c(Oc2cc(Cl)cc(C(=O)O)c2)c1=O)c1ccc(Cl)cc1	> 50 µM	> 20 µM	1.9 °C			
	CN(C(=O)[C@H](Cc1ccccc1)NC(=O)CN1CCN(C(=O)c2ccccc2C#N)CC1=O)c1ccc(Cl)cc1	> 50 µM	7.5 µM	2.1 °C			
	CN(C(=O)[C@H](Cc1ccccc1)NC(=O)CN1CCN(C(=O)c2cccc(O)c2)CC1=O)c1ccc(Cl)cc1	> 50 µM	> 20 µM	0.8 °C			
	CN(C(=O)[C@H](Cc1ccccc1)NC(=O)CN1CCN(C(=O)c2cccc(Br)c2)CC1=O)c1ccc(Cl)cc1	> 50 µM	9 µM	1.1 °C	1.4 min	4.8 min	
	CN(C(=O)[C@H](Cc1ccccc1)NC(=O)CN1CCN(C(=O)c2cccc(Cl)c2)CC1=O)c1ccc(Cl)cc1	> 50 µM	10.2 µM	1 °C			
	Cc1[nH]c2ccccc2c1CC(=O)N[C@@H](Cc1ccccc1)C(=O)N(C)c1ccccc1	> 50 µM		6.9 °C			
	CN(C(=O)[C@H](Cc1ccccc1)NC(=O)CN1CCN(C(=O)c2ccccc2Br)CC1)c1ccc(Cl)cc1	> 50 µM	20 µM	0.7 °C			
	CN(C(=O)[C@H](Cc1ccccc1)NC(=O)CN1CCN(C(=O)c2ccc(S(=O)(=O)F)cc2)CC1=O)c1ccc(Cl)cc1	> 50 µM	> 20 µM	0.8 °C			
	CN(C(=O)[C@H](Cc1ccccc1)NC(=O)CN1CCN(C(=O)c2ccccc2[N+](=O)[O-])CC1=O)c1ccc(Cl)cc1	> 50 µM	2.7 µM	2.6 °C	0.9 min	3.8 min	
	CN(C(=O)[C@H](Cc1ccccc1)NC(=O)CN1CCN(C(=O)c2ccc(N)cc2)CC1=O)c1ccc(Cl)cc1	> 50 µM	> 20 µM	0.5 °C			
	CN(C(=O)[C@H](Cc1ccccc1)NC(=O)CN1CCN(C(=O)c2ccc(Br)cc2)CC1=O)c1ccc(Cl)cc1	> 50 µM	10.2 µM	0.8 °C			
	CN(C(=O)[C@H](Cc1ccccc1)NC(=O)CN1CCN(C(=O)c2ccc(C#N)cc2)CC1=O)c1ccc(Cl)cc1	> 50 µM	11 µM	1.7 °C			
	CN(C(=O)[C@H](Cc1ccccc1)NC(=O)CN1CCN(C(=O)c2ccccc2F)CC1=O)c1ccc(Cl)cc1	> 50 µM	9.5 µM	1.6 °C	0.9 min	4.1 min	
	CN(C(=O)[C@H](Cc1ccccc1)NC(=O)COn1nnc2cccnc21)c1ccc(Cl)cc1	> 50 µM	5.2 µM	1 °C	0.5 min	0.8 min	
	CN(C(=O)[C@H](Cc1ccccc1)NC(=O)CN1CCN(C(=O)c2cccc(F)c2)CC1=O)c1ccc(Cl)cc1	> 50 µM	13.3 µM	1.7 °C			
	CN(C(=O)[C@H](Cc1ccccc1)NC(=O)CN1CCN(C(=O)c2ccccc2)CC1=O)c1ccc(Cl)cc1	> 50 µM	> 20 µM	0.7 °C			
	CN(C(=O)[C@H](Cc1ccccc1)NC(=O)CN1CCN(C(=O)c2c[nH]c3ccccc23)CC1=O)c1ccc(Cl)cc1	> 50 µM	> 20 µM	0.3 °C			
	CN(C(=O)[C@H](Cc1ccccc1)NC(=O)CN1CCN(C(=O)c2ccc(O)cc2)CC1=O)c1ccc(Cl)cc1	> 50 µM	> 20 µM	0.7 °C			
	CN(C(=O)[C@H](Cc1ccccc1)NC(=O)CN1CCN(C(=O)c2cccc(C(F)(F)F)c2)CC1=O)c1ccc(Cl)cc1	> 50 µM	> 20 µM	0.3 °C			

half-life [7]	SMILES	CC50 at 72 h [1]	EC50 [2]	ΔTm [3]	half-life at 1 µM [4]	half-life at 1 µM [5]	Ratio EC50 [6]
	CN(C(=O)[C@H](Cc1ccccc1)NC(=O)CN1CCN(C(=O)c2cccc(S(=O)(=O)F)c2)CC1=O)c1ccc(Cl)cc1	> 50 µM	> 20 µM	1.1 °C			
	CN(C(=O)[C@H](Cc1ccccc1)NC(=O)CN1CCN(C(=O)c2ccc([N+](=O)[O-])cc2)CC1=O)c1ccc(Cl)cc1	> 50 µM	> 20 µM	1.5 °C			
	CN(C(=O)[C@H](Cc1ccccc1)NC(=O)CN1CCN(C(=O)c2ccccc2N)CC1=O)c1ccc(Cl)cc1	> 50 µM	4.5 µM	0.7 °C	1.3 min	4.4 min	
	CN(C(=O)[C@H](Cc1ccccc1)NC(=O)CN1CCN(C(=O)c2cccc(N)c2)CC1=O)c1ccc(Cl)cc1	> 50 µM	> 20 µM	0.3 °C			
	CN(C(=O)[C@H](Cc1ccccc1)NC(=O)CN1CCNCC1=O)c1ccc(Cl)cc1	> 50 µM	> 20 µM	0.1 °C			
	CN(C(=O)[C@H](Cc1ccccc1)NC(=O)CN1CCN(C(=O)c2cn[nH]c2)CC1=O)c1ccc(Cl)cc1	> 50 µM	> 20 µM	1.3 °C			
	CN(C(=O)[C@H](Cc1ccccc1)NC(=O)CN1CCN(C(=O)c2ccc(C(F)(F)F)cc2)CC1=O)c1ccc(Cl)cc1	> 50 µM	> 20 µM	0.5 °C			
	CN(C(=O)[C@H](Cc1ccccc1)NC(=O)CN1CCN(C(=O)c2ccc(Cl)cc2)CC1=O)c1ccc(Cl)cc1	> 50 µM	9.2 µM	1.3 °C	1.3 min	7.5 min	
	CN(C(=O)[C@H](Cc1ccccc1)NC(=O)CN1CCN(C(=O)c2cccc([N+](=O)[O-])c2)CC1=O)c1ccc(Cl)cc1	> 50 µM	9.3 µM	1.5 °C	0.8 min	2.6 min	
	CN(C(=O)[C@H](Cc1ccccc1)NC(=O)CN1CCN(C(=O)c2ccncc2)CC1=O)c1ccc(Cl)cc1	> 50 µM	15.6 µM	0.7 °C			
	CN(C(=O)[C@H](Cc1ccccc1)NC(=O)CN1CCN(C(=O)c2ccccc2Cl)CC1=O)c1ccc(Cl)cc1	> 50 µM	6.4 µM	1.5 °C	1.1 min	6.2 min	
36 min	CN(C(=O)[C@H](Cc1ccccc1)NC(=O)CNC(=O)c1ccccc1)c1ccc(Cl)cc1		0.88 µM				1.4
	CN(C(=O)[C@H](Cc1ccccc1)NC(=O)CN1CCN(C(=O)c2ccccc2O)CC1=O)c1ccc(Cl)cc1	> 50 µM	> 20 µM	0.8 °C			
	CN(C(=O)[C@H](Cc1ccccc1)NC(=O)CN1CCN(C(=O)c2ccccc2C(F)(F)F)CC1=O)c1ccc(Cl)cc1	> 50 µM	7.2 µM	1.4 °C			
	CN(C(=O)[C@H](Cc1ccccc1)NC(=O)CN1CCN(C(=O)c2ccccn2)CC1=O)c1ccc(Cl)cc1	> 50 µM	12.7 µM	0.8 °C			
	CN(C(=O)[C@H](Cc1ccccc1)NC(=O)CN1CCN(C(=O)c2ccccc2Br)CC1=O)c1ccc(Cl)cc1	> 50 µM	3.8 µM	1.1 °C	1.8 min	7.9 min	
	CN(C(=O)[C@H](Cc1ccccc1)NC(=O)CN1CCN(C(=O)c2cccc(C#N)c2)CC1=O)c1ccc(Cl)cc1	> 50 µM	12.9 µM	1.5 °C			
	CN(C(=O)[C@H](Cc1ccccc1)NC(=O)CN1CCN(C(=O)c2cccc(Cl)n2)CC1=O)c1ccc(Cl)cc1	> 50 µM	7.7 µM	1.1 °C	1 min	3.6 min	
	CN(C(=O)[C@H](Cc1ccccc1)NC(=O)CN1CCN(C(=O)c2ccc(F)cc2)CC1=O)c1ccc(Cl)cc1	> 50 µM	11.5 µM	1.3 °C			
